Laboratory results as given in ChEMBL document CHEMBL2034960, “Bryonolic acid transcriptional control of anti-inflammatory and antioxidant genes in macrophages in vitro and in vivo” (J Nat Prod, 2012).
Activity calls are given as the source filed them. The calls are words filed in the database; no cut-off is given here.

Legend:
[1] = system: RAW264.7; assay: Antioxidant activity in mouse RAW264.7 cells assessed as induction of HO1 expression at 100 uM after 72 hrs by immunoblot analysis; assay type: functional, cell-based
[2] = Solubility of the compound in DMSO; assay type: physicochemical
[3] = system: RAW264.7; assay: Cytotoxicity against mouse RAW264.7 cells at 1000 uM after 24 hrs by MTT assay; assay type: cell-based; details: raw264.7, 24 h
[4] = system: RAW264.7; assay: Antiinflammatory activity in mouse RAW264.7 cells assessed as inhibition of LPS-induced iNOS protein expression at 50 to 100 uM by immunoblot analysis; assay type: functional, cell-based; details: TDE = time-dependent effect
[5] = system: RAW264.7; assay: Antioxidant activity in LPS-stimulated mouse RAW264.7 cells assessed as induction of HO-1 mRNA expression at 100 uM after 4 hrs by RT-PCR analysis; assay type: functional, cell-based
[6] = molecular target: T1, Nuclear factor erythroid 2-related factor 2 (Mus musculus) (UniProt Q60795); assay: Induction of Nrf2-mediated GCLC mRNA expression in mouse RAW264.7 cells at 100 uM after 24 hrs by quantitative RT-PCR analysis relative to control; assay type: cell-based
T1 sequence (whole entry): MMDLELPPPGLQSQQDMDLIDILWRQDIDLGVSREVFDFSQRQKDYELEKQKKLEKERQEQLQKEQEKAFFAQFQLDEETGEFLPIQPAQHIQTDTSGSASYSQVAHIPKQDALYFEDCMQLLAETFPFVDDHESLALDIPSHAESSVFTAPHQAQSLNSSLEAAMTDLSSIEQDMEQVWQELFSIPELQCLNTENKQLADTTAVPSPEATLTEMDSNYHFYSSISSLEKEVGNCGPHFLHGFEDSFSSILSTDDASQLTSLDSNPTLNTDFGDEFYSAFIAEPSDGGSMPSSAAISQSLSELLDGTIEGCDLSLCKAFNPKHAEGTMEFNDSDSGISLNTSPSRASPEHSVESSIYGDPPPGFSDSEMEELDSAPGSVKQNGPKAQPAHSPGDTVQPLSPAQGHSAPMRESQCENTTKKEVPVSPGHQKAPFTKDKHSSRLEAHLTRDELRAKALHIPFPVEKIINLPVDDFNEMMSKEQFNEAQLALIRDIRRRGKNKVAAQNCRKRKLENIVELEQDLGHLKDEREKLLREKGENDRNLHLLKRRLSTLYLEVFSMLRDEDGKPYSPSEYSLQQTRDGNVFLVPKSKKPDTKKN

[7] = system: RAW264.7; assay: Antiinflammatory activity in mouse RAW264.7 cells assessed as inhibition of LPS-induced iNOS protein expression at 100 uM after 4 hrs by immunoblot analysis
[8] = system: RAW264.7; assay: Induction of Nrf2 mRNA expression in mouse RAW264.7 cells at 100 uM after 20 hrs by quantitative RT-PCR analysis relative to control; assay type: functional
[9] = system: RAW264.7; assay: Antioxidant activity in LPS-stimulated mouse RAW264.7 cells assessed as induction of HO-1 mRNA expression at 50 uM after 24 hrs by RT-PCR analysis; assay type: functional, cell-based
[10] = system: RAW264.7; assay: Antioxidant activity in mouse RAW264.7 cells assessed as induction of HO1 expression at 100 uM after 48 hrs by immunoblot analysis; assay type: functional, cell-based
[11] = system: RAW264.7; assay: Antioxidant activity in mouse RAW264.7 cells assessed as induction of HO1 expression at 100 uM after 24 hrs by immunoblot analysis; assay type: functional, cell-based
[12] = molecular target: T1, Nuclear factor erythroid 2-related factor 2 (Mus musculus); assay: Induction of Nrf2-mediated HO1 […] expression in C57BL/6 mouse primary peritoneal macrophages after 48 hrs by immunoblot analysis
[13] = system: RAW264.7; assay: Antioxidant activity in mouse RAW264.7 cells assessed as induction of HO1 expression at 10 to 100 uM by immunoblot analysis; assay type: functional, cell-based; details: TDE = time-dependent effect
[14] = molecular target: T1, Nuclear factor erythroid 2-related factor 2 (Mus musculus); assay: Induction of nuclear translocation of Nrf2 in mouse RAW264.7 cells assessed as decrease in cytoplasmic fraction at 100 uM after 1 hr; assay type: cell-based
Method in brief: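 RAW 264.7 macrophages treated with 50 or 100 μM compound for various times (1–4 h window examined). Cytoplasmic and nuclear fractions were separated and probed for Nrf2 by immunoblot. Translocation was scored as loss of cytoplasmic Nrf2 and nuclear accumulation relative to DMSO control.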

[15] = molecular target: T1, Nuclear factor erythroid 2-related factor 2 (Mus musculus); assay: Induction of Nrf2-mediated HO1 mRNA expression in mouse RAW264.7 cells at 100 uM after 16 to 20 hrs by quantitative RT-PCR analysis relative to control; assay type: cell-based
[16] = system: RAW264.7; assay: Antiinflammatory activity in mouse RAW264.7 cells assessed as inhibition of LPS-induced nitric oxide production after 24 hrs by Griess method; assay type: functional, cell-based; details: RAW264.7, 24 h
[17] = system: RAW264.7; assay: Antioxidant activity in LPS-stimulated mouse RAW264.7 cells assessed as induction of HO-1 protein expression at 50 uM after 24 hrs by immunoblot analysis; assay type: functional, cell-based
[18] = system: Peritoneal macrophage cell; assay: Induction of HO1 […] expression in Nrf2-knockout mouse primary peritoneal macrophages at 5 to 100 uM after 48 hrs by immunoblot analysis; assay type: functional, cell-based
[19] = molecular target: T1, Nuclear factor erythroid 2-related factor 2 (Mus musculus); assay: Induction of Nrf2-mediated HO1 mRNA expression in mouse RAW264.7 cells at 100 uM after 24 hrs by quantitative RT-PCR analysis relative to control; assay type: cell-based
[20] = molecular target: T1, Nuclear factor erythroid 2-related factor 2 (Mus musculus); assay: Induction of Nrf2-mediated HO1 […] expression in C57BL/6 mouse primary peritoneal macrophages at 10 uM after 48 hrs by immunoblot analysis
[21] = system: RAW264.7; assay: Antioxidant activity in mouse RAW264.7 cells assessed as induction of HO1 expression at 50 uM after 24 hrs by immunoblot analysis; assay type: functional, cell-based
[22] = system: RAW264.7; assay: Antioxidant activity in mouse RAW264.7 cells assessed as induction of HO1 expression at 100 uM after 66 hrs by immunoblot analysis; assay type: functional, cell-based
[23] = system: RAW264.7; assay: Antioxidant activity in LPS-stimulated mouse RAW264.7 cells assessed as induction of HO-1 mRNA expression at 100 uM after 20 hrs by RT-PCR analysis relative to control; assay type: functional
[24] = molecular target: T1, Nuclear factor erythroid 2-related factor 2 (Mus musculus); assay: Induction of Nrf2-mediated CAT mRNA expression in mouse RAW264.7 cells at 100 uM after 16 hrs by quantitative RT-PCR analysis relative to control; assay type: cell-based
[25] = molecular target: T1, Nuclear factor erythroid 2-related factor 2 (Mus musculus); assay: Induction of Nrf2-mediated NQO1 mRNA expression in mouse RAW264.7 cells at 100 uM after 16 to 20 hrs by quantitative RT-PCR analysis relative to control; assay type: cell-based

- solubility [2]: soluble
- Activity [6]: inactive
- Activity [12]: Dose-dependent effect
- Activity [14]: Active
- Activity [15]: Active
- IC50 [16]: 53.3 µM
- Activity [19]: Active
- Activity [20]: Active
- fold change (FC) [24]: 1.7
- Activity [25]: Active
SMILES: CC1(C)[C@@H](O)CC[C@]2(C)C3=C(CC[C@@H]12)[C@@]1(C)CC[C@@]2(C)CC[C@@](C)(C(=O)O)C[C@H]2[C@]1(C)CC3 [BRYONOLIC ACID]
- Activity [1]: inactive
- Activity [3]: Toxic
- Activity [4]: tde
- Activity [5]: Active
- Activity [7]: Active
- fold change (FC) [8]: 1.8
- Activity [9]: Active
- Activity [10]: Active
- Activity [11]: Active
- Activity [13]: tde
- Activity [17]: Active
- Activity [18]: inactive
- Activity [21]: Active
- Activity [22]: inactive
- fold change (FC) [23]: 11.3
